One test has as its system DeHa4. Kind of test: fluoride ion probe, Lineweaver-Burk. To be noted: pH 7, PBS, 37 °C, 28 h. In kind it is biochemical, Delftia acidovorans. Put shortly:
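Cobalt-affinity-purified enzyme from E. coli BL21 DE3 (pET15b), 250 μg in 0.5 mL with MFA (0.4–3 mM) or DFA (10–120 mM), 28 h, 250 rpm. Samples diluted in low-level TISAB and water, then read by fluoride electrode against NaF calibration (0–20 μM, second-order polynomial fit). Product equals fluoride for MFA and half of fluoride for DFA. Velocity is product per hour. 4–6 independent runs.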

Another test has as its target T1, DeHa2 (Delftia acidovorans, UniProt Q7DI63).
T1 sequence (Q7DI63 1-224): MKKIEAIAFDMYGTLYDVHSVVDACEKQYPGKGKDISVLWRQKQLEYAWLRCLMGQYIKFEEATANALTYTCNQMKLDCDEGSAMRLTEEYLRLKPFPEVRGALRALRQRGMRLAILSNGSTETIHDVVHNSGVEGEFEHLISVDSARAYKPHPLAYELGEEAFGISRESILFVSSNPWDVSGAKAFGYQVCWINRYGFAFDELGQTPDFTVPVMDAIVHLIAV
Put plainly: fluoride ion probe, Lineweaver-Burk. In kind it is biochemical. Conditions: pH 7, PBS, 37 °C, 28 h.

For `O=C(O)C(F)F` [DFA, difluoroacetate], the Km in the test with DeHa4 stood at 39 ± 2.36 mM.

As for `O=C(O)CF` [MFA, monofluoroacetate], the figures for the Michaelis constant (Km) at DeHa2 and in the test with DeHa4 were 5.47 ± 1.54 mM and 2.19 ± 0.37 mM, respectively.
